In ChEMBL document CHEMBL1152173, “Synthesis and in vitro evaluation of the antifungal activities of dihydropyrimidinones” (2008):
≈ marks a conversion by molar mass, not a printed value. Calls of active or inactive are those of the source. No cut-off for these calls is given here.

How the values were obtained:
[1] = tested on: Trichoderma koningii; assay: Antifungal activity against Trichoderma koningii assessed as radial growth at 7% after 72 hrs by poison food technique of Flack relative to control; type: functional
Procedure, shortened: (§1)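 Acetone stock added to molten sterilized PDA to final 0.5–7%, plated in 90 mm dishes with compound-free plates as control. Each plate was inoculated with a 9 mm disc from a 4-day-old culture, incubated at 25 ± 1 °C, and colony diameter measured at 24 h intervals. % inhibition = (control − treatment)/control × 100; three replicates averaged.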

[2] = tested on: Trichoderma koningii; assay: Antifungal activity against Trichoderma koningii assessed as radial growth at 1% after 48 hrs by poison food technique of Flack relative to control; type: functional; procedure, shortened: as §1
[3] = tested on: Trichoderma koningii; assay: Antifungal activity against Trichoderma koningii assessed as radial growth at 5% after 24 hrs by poison food technique of Flack relative to control; type: functional; procedure, shortened: as §1
[4] = tested on: Aspergillus niger; assay: Antifungal activity against Aspergillus niger assessed as radial growth at 1% after 48 hrs by poison food technique of Flack relative to control; type: functional
[5] = tested on: Aspergillus niger; assay: Antifungal activity against Aspergillus niger assessed as radial growth at 7% after 48 hrs by poison food technique of Flack relative to control; type: functional
[6] = tested on: Trichoderma hamatum; assay: Antifungal activity against Trichoderma hamatum assessed as radial growth at 7% after 72 hrs by poison food technique of Flack relative to control; type: functional; procedure, shortened: as §1
[7] = tested on: Trichoderma koningii; assay: Antifungal activity against Trichoderma koningii assessed as radial growth at 5% after 72 hrs by poison food technique of Flack relative to control; type: functional; procedure, shortened: as §1
[8] = tested on: Aspergillus niger; assay: Antifungal activity against Aspergillus niger assessed as radial growth at 0.5% after 48 hrs by poison food technique of Flack relative to control; type: functional
[9] = tested on: Aspergillus niger; assay: Antifungal activity against Aspergillus niger assessed as radial growth at 5% after 48 hrs by poison food technique of Flack relative to control; type: functional
[10] = tested on: Aspergillus niger; assay: Antifungal activity against Aspergillus niger assessed as radial growth at 1% after 72 hrs by poison food technique of Flack relative to control; type: functional
[11] = tested on: Trichoderma koningii; assay: Antifungal activity against Trichoderma koningii assessed as radial growth at 0.5% after 72 hrs by poison food technique of Flack relative to control; type: functional; procedure, shortened: as §1
[12] = tested on: Aspergillus niger; assay: Antifungal activity against Aspergillus niger assessed as radial growth at 3% after 72 hrs by poison food technique of Flack relative to control; type: functional
[13] = tested on: Aspergillus niger; assay: Antifungal activity against Aspergillus niger assessed as radial growth at 5% after 72 hrs by poison food technique of Flack relative to control; type: functional
[14] = tested on: Trichoderma hamatum; assay: Antifungal activity against Trichoderma hamatum assessed as radial growth at 5% after 48 hrs by poison food technique of Flack relative to control; type: functional; procedure, shortened: as §1
[15] = tested on: Trichoderma hamatum; assay: Antifungal activity against Trichoderma hamatum assessed as radial growth at 0.5% after 48 hrs by poison food technique of Flack relative to control; type: functional
[16] = tested on: Trichoderma koningii; assay: Antifungal activity against Trichoderma koningii assessed as radial growth at 0.5% after 24 hrs by poison food technique of Flack relative to control; type: functional; procedure, shortened: as §1
[17] = tested on: Aspergillus niger; assay: Antifungal activity against Aspergillus niger assessed as radial growth at 0.5% after 72 hrs by poison food technique of Flack relative to control; type: functional
[18] = tested on: Trichoderma koningii; assay: Antifungal activity against Trichoderma koningii assessed as radial growth at 0.5% after 48 hrs by poison food technique of Flack relative to control; type: functional; procedure, shortened: as §1
[19] = tested on: Aspergillus niger; assay: Antifungal activity against Aspergillus niger assessed as radial growth at 3% after 24 hrs by poison food technique of Flack relative to control; type: functional
[20] = tested on: Trichoderma hamatum; assay: Antifungal activity against Trichoderma hamatum assessed as radial growth at 1% after 48 hrs by poison food technique of Flack relative to control; type: functional
[21] = tested on: Trichoderma hamatum; assay: Antifungal activity against Trichoderma hamatum assessed as radial growth at 7% after 24 hrs by poison food technique of Flack; type: functional, organism-based
Procedure, shortened: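 Poisoned-food method: acetone stock mixed into molten sterilized potato dextrose agar to final 0.5, 1, 3, 5 or 7%, poured into 90 mm plates. Plates were inoculated with a 9 mm mycelial disc from a 4-day-old pure culture and incubated at 25 ± 1 °C. Colony diameter (mm) was read every 24 h; mean of three replicates.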

[22] = tested on: Trichoderma koningii; assay: Antifungal activity against Trichoderma koningii assessed as radial growth at 3% after 72 hrs by poison food technique of Flack relative to control; type: functional; procedure, shortened: as §1
[23] = tested on: Trichoderma koningii; assay: Antifungal activity against Trichoderma koningii assessed as radial growth at 1% after 72 hrs by poison food technique of Flack relative to control; type: functional; procedure, shortened: as §1
[24] = tested on: Trichoderma koningii; assay: Antifungal activity against Trichoderma koningii assessed as radial growth at 7% after 24 hrs by poison food technique of Flack relative to control; type: functional; procedure, shortened: as §1
[25] = tested on: Aspergillus niger; assay: Antifungal activity against Aspergillus niger; type: functional
[26] = tested on: Trichoderma hamatum; assay: Antifungal activity against Trichoderma hamatum assessed as radial growth at 1% after 72 hrs by poison food technique of Flack relative to control; type: functional
[27] = tested on: Aspergillus niger; assay: Antifungal activity against Aspergillus niger assessed as radial growth at 3% after 48 hrs by poison food technique of Flack relative to control; type: functional
[28] = tested on: Aspergillus niger; assay: Antifungal activity against Aspergillus niger assessed as radial growth at 5% after 24 hrs by poison food technique of Flack relative to control; type: functional
[29] = tested on: Trichoderma hamatum; assay: Antifungal activity against Trichoderma hamatum assessed as radial growth at 3% after 24 hrs by poison food technique of Flack relative to control; type: functional
[30] = tested on: Trichoderma koningii; assay: Antifungal activity against Trichoderma koningii assessed as radial growth at 3% after 24 hrs by poison food technique of Flack relative to control; type: functional; procedure, shortened: as §1
[31] = tested on: Trichoderma koningii; assay: Antifungal activity against Trichoderma koningii assessed as radial growth at 7% after 48 hrs by poison food technique of Flack relative to control; type: functional; procedure, shortened: as §1
[32] = tested on: Aspergillus niger; assay: Antifungal activity against Aspergillus niger assessed as radial growth at 7% after 24 hrs by poison food technique of Flack relative to control; type: functional
[33] = tested on: Trichoderma hamatum; assay: Antifungal activity against Trichoderma hamatum assessed as radial growth at 7% after 24 hrs by poison food technique of Flack relative to control; type: functional; procedure, shortened: as §1
[34] = tested on: Trichoderma hamatum; assay: Antifungal activity against Trichoderma hamatum; type: functional
[35] = tested on: Trichoderma hamatum; assay: Antifungal activity against Trichoderma hamatum assessed as radial growth at 3% after 48 hrs by poison food technique of Flack relative to control; type: functional
[36] = tested on: Trichoderma hamatum; assay: Antifungal activity against Trichoderma hamatum assessed as radial growth at 1% after 24 hrs by poison food technique of Flack relative to control; type: functional
[37] = tested on: Trichoderma koningii; assay: Antifungal activity against Trichoderma koningii assessed as radial growth at 5% after 48 hrs by poison food technique of Flack relative to control; type: functional; procedure, shortened: as §1
[38] = tested on: Trichoderma koningii; assay: Antifungal activity against Trichoderma koningii assessed as radial growth at 3% after 48 hrs by poison food technique of Flack relative to control; type: functional; procedure, shortened: as §1
[39] = tested on: Trichoderma hamatum; assay: Antifungal activity against Trichoderma hamatum assessed as radial growth at 5% after 72 hrs by poison food technique of Flack relative to control; type: functional; procedure, shortened: as §1
[40] = tested on: Trichoderma hamatum; assay: Antifungal activity against Trichoderma hamatum assessed as radial growth at 7% after 48 hrs by poison food technique of Flack relative to control; type: functional; procedure, shortened: as §1
[41] = tested on: Trichoderma hamatum; assay: Antifungal activity against Trichoderma hamatum assessed as radial growth at 3% after 72 hrs by poison food technique of Flack relative to control; type: functional
[42] = tested on: Trichoderma hamatum; assay: Antifungal activity against Trichoderma hamatum assessed as radial growth at 0.5% after 24 hrs by poison food technique of Flack relative to control; type: functional
[43] = tested on: Trichoderma hamatum; assay: Antifungal activity against Trichoderma hamatum assessed as radial growth at 0.5% after 72 hrs by poison food technique of Flack relative to control; type: functional
[44] = tested on: Aspergillus niger; assay: Antifungal activity against Aspergillus niger assessed as radial growth at 1% after 24 hrs by poison food technique of Flack relative to control; type: functional

CCOC(=O)C1=C(C)NC(=S)NC1c1ccccc1O (centres undefined)
inhibition (INH) [1]: 91.05% | inhibition (INH) [2]: 0% | inhibition (INH) [3]: 100% | inhibition (INH) [4]: 0% | inhibition (INH) [5]: 61.83% | inhibition (INH) [6]: 98.35% | inhibition (INH) [7]: 88.33% | inhibition (INH) [8]: 0% | inhibition (INH) [9]: 50% | inhibition (INH) [10]: 0% | inhibition (INH) [11]: 0% | inhibition (INH) [12]: 23.37% | inhibition (INH) [13]: 31.92% | inhibition (INH) [14]: 100% | inhibition (INH) [15]: 6.18% | inhibition (INH) [16]: 0% | inhibition (INH) [17]: 0% | inhibition (INH) [18]: 0% | inhibition (INH) [19]: 54.95% | inhibition (INH) [20]: 51.46% | Activity [21]: Active | inhibition (INH) [22]: 32.71% | inhibition (INH) [23]: 14.37% | inhibition (INH) [24]: 100% | MIC [25]: 0.025 mg/L (≈ 0.0855 µM) | inhibition (INH) [26]: 38.22% | inhibition (INH) [27]: 38.16% | inhibition (INH) [28]: 62.46% | inhibition (INH) [29]: 81.13% | inhibition (INH) [30]: 50.39% | inhibition (INH) [31]: 93.75% | inhibition (INH) [32]: 62.46% | inhibition (INH) [33]: 100% | MIC [34]: 0.025 mg/L (≈ 0.0855 µM) | inhibition (INH) [35]: 80.94% | inhibition (INH) [36]: 49.73% | inhibition (INH) [37]: 91.4% | inhibition (INH) [38]: 4.18% | inhibition (INH) [39]: 97.52% | inhibition (INH) [40]: 100% | inhibition (INH) [41]: 76.44% | inhibition (INH) [42]: 26.41% | inhibition (INH) [43]: 0% | inhibition (INH) [44]: 20.12%
